Test results reported in paper PMC9476207 (ACS Omega, 2022).

Columns and labels:
EKVX = assay: NCI-60 single-dose antiproliferative screen; format: cell-based; conditions: Homo sapiens, 48 h, read-out: growth percent
Method in brief: (§1)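 NCI-60 protocol. Lines were grown in RPMI 1640 with 5% FBS and 2 mM L-glutamine, plated and incubated 24 h at 37 °C; time-zero plates were TCA-fixed. The test compound was dissolved in DMSO, diluted in medium with 50 μg/mL gentamicin and given once at a final 10^-5 M (DMSO control) for 48 h. Cells were fixed with cold TCA (1 h, 4 °C) and stained with 0.4% SRB in 1% acetic acid for 10 min. Dye was dissolved in 10 mM Trizma base and read at 515 nm. Growth percent was calculated from time-zero, test and control ODs.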

SNB-75 = assay: NCI-60 single-dose antiproliferative screen; format: cell-based; conditions: Homo sapiens, SNB-75, 48 h, read-out: growth percent
Method in brief: (§2)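 Cells grown in RPMI 1640 with 5% FBS and 2 mM L-glutamine, plated and held 24 h at 37 °C; time-zero plates TCA-fixed. DMSO stocks were diluted in gentamicin-containing medium to a final 10^-5 M, with a DMSO-only control. Exposure 48 h, 5% CO2. Adherent cells TCA-fixed 1 h at 4 °C, stained with 0.4% SRB, solubilised in 10 mM Trizma base, read at 515 nm. Growth percent derived from ODtzero, ODtest and ODctrl.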

OVCAR-5 = assay: NCI-60 single-dose antiproliferative screen; format: cell-based; conditions: Homo sapiens, OVCAR-5, 48 h, read-out: growth percent
Method in brief: as §1

BT-549 = assay: NCI-60 single-dose antiproliferative screen; format: cell-based; conditions: Homo sapiens, BT-549, 48 h, read-out: growth percent
Method in brief: as §1

OVCAR-4 = assay: NCI-60 single-dose antiproliferative screen; format: cell-based; conditions: Homo sapiens, OVCAR-4, 48 h, read-out: growth percent
Method in brief: as §1

NCI/ADR-RES = assay: NCI-60 single-dose antiproliferative screen; format: cell-based; conditions: Homo sapiens, 48 h, read-out: growth percent
Method in brief: as §1

U251 = assay: NCI-60 single-dose antiproliferative screen; format: cell-based; conditions: Homo sapiens, U-251, 48 h, read-out: growth percent
Method in brief: as §2

SK-MEL-28 = assay: NCI-60 single-dose antiproliferative screen; format: cell-based; conditions: Homo sapiens, SK-MEL-28, 48 h, read-out: growth percent
Method in brief: as §2

MDA-MB-231 ATCC = assay: NCI-60 single-dose antiproliferative screen; format: cell-based; conditions: Homo sapiens, MDA-MB-231, 48 h, read-out: growth percent
Method in brief: as §1

LOX IMVI = assay: NCI-60 single-dose antiproliferative screen; format: cell-based; conditions: Homo sapiens, 48 h, read-out: growth percent
Method in brief: as §1

SK-MEL-5 = assay: NCI-60 single-dose antiproliferative screen; format: cell-based; conditions: Homo sapiens, SK-MEL-5, 48 h, read-out: growth percent
Method in brief: as §2

K-562 = assay: NCI-60 single-dose antiproliferative screen; format: cell-based; conditions: Homo sapiens, K562, 48 h, read-out: growth percent
Method in brief: as §1

786-0 = assay: NCI-60 single-dose antiproliferative screen; format: cell-based; conditions: Homo sapiens, 786-0, 48 h, read-out: growth percent
Method in brief: as §1

OVCAR-3 = assay: NCI-60 single-dose antiproliferative screen; format: cell-based; conditions: Homo sapiens, OVCAR-3, 48 h, read-out: growth percent
Method in brief: as §1

OVCAR-8 = assay: NCI-60 single-dose antiproliferative screen; format: cell-based; conditions: Homo sapiens, OVCAR-8, 48 h, read-out: growth percent
Method in brief: as §1

HOP-92 = assay: NCI-60 single-dose antiproliferative screen; format: cell-based; conditions: Homo sapiens, HOP-92, 48 h, read-out: growth percent
Method in brief: as §1

HCT-15 = assay: NCI-60 single-dose antiproliferative screen; format: cell-based; conditions: Homo sapiens, HCT-15, 48 h, read-out: growth percent
Method in brief: as §1

ACHN = assay: NCI-60 single-dose antiproliferative screen; format: cell-based; conditions: Homo sapiens, 48 h, read-out: growth percent
Method in brief: as §1

M14 = assay: NCI-60 single-dose antiproliferative screen; format: cell-based; conditions: Homo sapiens, M14, 48 h, read-out: growth percent
Method in brief: as §1

MALME-3M = assay: NCI-60 single-dose antiproliferative screen; format: cell-based; conditions: Homo sapiens, 48 h, read-out: growth percent
Method in brief: as §1

NCI-H460 cells [1] = assay: Colony-forming ability; format: cell-based, human
NCI-H460 cells [2] = assay: Wound healing assay; format: cell-based, human
HL-60(TB) = assay: NCI-60 single-dose antiproliferative screen; format: cell-based; conditions: Homo sapiens, HL-60, 48 h, read-out: growth percent
A498 = assay: NCI-60 single-dose antiproliferative screen; format: cell-based; conditions: Homo sapiens, A498, 48 h, read-out: growth percent
Method in brief: as §1

Row | Structure (SMILES) | activity at 10 µM (EKVX) [%] | activity at 10 µM (SNB-75) [%] | activity at 10 µM (OVCAR-5) [%] | activity at 10 µM (BT-549) [%] | activity at 10 µM (OVCAR-4) [%] | activity at 10 µM (NCI/ADR-RES) [%] | activity at 10 µM (U251) [%] | activity at 10 µM (SK-MEL-28) [%] | activity at 10 µM (MDA-MB-231 ATCC) [%] | activity at 10 µM (LOX IMVI) [%] | activity at 10 µM (SK-MEL-5) [%] | activity at 10 µM (K-562) [%] | activity at 10 µM (786-0) [%] | activity at 10 µM (OVCAR-3) [%] | activity at 10 µM (OVCAR-8) [%] | activity at 10 µM (HOP-92) [%] | activity at 10 µM (HCT-15) [%] | activity at 10 µM (ACHN) [%] | activity at 10 µM (M14) [%] | activity at 10 µM (MALME-3M) [%] | other results
1 | COc1cc(CNC(=O)CCCC/C=C/C(C)C)ccc1OCc1cn(-c2cccc([N+](=O)[O-])c2)nn1 [14f, (E)-N-(3-Methoxy-4-((1-(3-nitrophenyl)-1H-1,2,3-triazol-4-yl)methoxy)benzyl)-8-methylnon-6-enamide] | 95.1 | 92 | 107 | 96.3 | 94.2 | 81.8 | 85.3 | 106 | 88.4 | 92.9 | 93.2 | 81.5 | 73.4 | 105 | 76.9 | 70.4 | 77.9 | 78.9 | 93.4 | 103 | 
2 | COc1cc(CNC(=O)CCCC/C=C/C(C)C)ccc1OCc1cn(-c2ccc(F)cc2)nn1 [14h, (E)-N-(4-((1-(4-Fluorophenyl)-1H-1,2,3-triazol-4-yl)methoxy)-3-methoxybenzyl)-8-methylnon-6-enamide] | 72.7 | 83.5 | 97.6 | 91 | 82.2 | 70.6 | 83.9 | 102 | 69.1 | 84.2 | 83.7 | 68.7 | 83.7 | 96.4 | 71.5 | 66.2 | 89.6 | 81.2 | 94 | 103 | 
3 | COc1cc(CNC(=O)CCCC/C=C/C(C)C)ccc1OCc1cn(-c2ccccc2F)nn1 [14i, (E)-N-(4-((1-(2-Fluorophenyl)-1H-1,2,3-triazol-4-yl)methoxy)-3-methoxybenzyl)-8-methylnon-6-enamide] | 79.1 | 88.1 | 103 | 89.2 | 84.2 | 89.8 | 93.1 | 107 | 78.7 | 87.1 | 91.5 | 82.3 | 97.2 | 97.5 | 94.5 | 78.7 | 96 | 83 | 96.8 | 108 | 
4 | COc1cc(CNC(=O)CCCC/C=C/C(C)C)ccc1OCc1cn(-c2ccc(C#N)cc2)nn1 [14j, (E)-N-(4-((1-(4-Cyanophenyl)-1H-1,2,3-triazol-4-yl)methoxy)-3-methoxybenzyl)-8-methylnon-6-enamide] | 90.8 | 94.2 | 95.3 | 91.2 | 94.9 | 79.7 | 91.2 | 105 | 90.8 | 78.2 | 87 | 75.4 | 91.7 | 109 | 63.3 | 80.5 | 83.5 |  | 95.3 | 102 | colony-forming ability (NCI-H460 cells [1]): inhibited the colony-forming ability; migration capacity (wound healing) (NCI-H460 cells [2]): moderate wound healing
5 | COc1cc(CNC(=O)CCCC/C=C/C(C)C)ccc1OCc1cn(-c2ccc(Br)cc2)nn1 [14k, (E)-N-(4-((1-(4-Bromophenyl)-1H-1,2,3-triazol-4-yl)methoxy)-3-methoxybenzyl)-8-methylnon-6-enamide] | 72.7 | 90.9 | 116 | 88.1 | 89.2 | 72 | 75.5 | 100 | 71.3 | 83.7 | 72 | 59.2 | 92 | 100 | 79.6 | 68.8 | 94 | 87.7 | 90.2 | 103 | 
6 | COc1cc(CNC(=O)CCCC/C=C/C(C)C)ccc1OCc1cn(-c2ccc(C)cc2)nn1 [14n, (E)-N-(3-Methoxy-4-((1-(p-tolyl)-1H-1,2,3-triazol-4-yl)methoxy)benzyl)-8-methylnon-6-enamide] | 84.8 | 99.5 | 108 | 105 | 88.8 | 87.4 | 81.7 | 114 | 72.2 | 85.1 | 86.8 | 80 | 99.6 | 91.8 | 76.5 | 83.5 | 104 | 72 | 93.3 | 110 | 
7 | COc1cc(CNC(=O)CCCC/C=C/C(C)C)ccc1OCc1cn(-c2ccc(C)c(C)c2)nn1 [14p, (E)-N-(4-((1-(3,4-Dimethylphenyl)-1H-1,2,3-triazol-4-yl)methoxy)-3-methoxybenzyl)-8-methylnon-6-enamide] | 79.3 | 91 | 107 | 93.7 | 84.9 | 80.6 | 88.3 | 112 | 89.3 | 84.5 | 81.5 | 74.6 | 99.8 | 100 | 83.3 | 80.4 | 71.2 | 68.5 | 93.5 | 107 | 
8 | COc1cc(CNC(=O)C[C@H](C)CCC=C(C)C)ccc1OCc1cn(-c2ccc(Cl)cc2)nn1 [18b, (R)-N-(4-((1-(4-Chlorophenyl)-1H-1,2,3-triazol-4-yl)methoxy)-3-methoxybenzyl)-3,7-dimethyloct-6-enamide] | 75.3 | 41.6 | 80.7 | 87.4 | 52.7 | 48 | 57.7 | 87 | 59.6 | 59.7 | 62.8 | 53.5 | 84.3 | 82.3 | 49.1 | 53 | 65.3 | 44.8 | 90.8 | 68.3 | activity at 10 µM (HL-60(TB)): 87.8%; activity at 10 µM (A498): 98.9%
